Most compounds without a hit are left out; they make up all but 4.8% or so of the library.
PAFAH2 FP inh – PAFAH2 enzyme inhibitors, primary screen, biochemical, fluorescence polarization, human. recombinant PAFAH2, FP-rhodamine activity probe. inhibition, % at 3.39 µM. 0.99% of 340,000 active. AID 492956, 2010;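 active = inhibition above the mean over all tested compounds plus 3 SD, cut at about 30% in these data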;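 note: inhibitors block probe labeling of enzyme so polarization drops; 0% = enzyme with DMSO and 100% = wells lacking PAFAH2 protein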
NR3A LBD binder – binders of NR3A ligand-binding domain, primary screen, biophysical, differential scanning fluorimetry, uHTS; Tm shift relative to glycine control, % at 25 µM; AID 1259313, 2017; Glutamate receptor ionotropic, NMDA 3A (GRIN3A) ligand-binding domain; 2.5% of 340,000 active; NR3A LBD differential scanning fluorimetry, Tm shift; 0% = protein alone, 100% = glycine-bound protein;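 active = melting temperature shift of at least 10% of the positive control shift, at one fixed dose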
PAFAH1B2 FP inh – PAFAH1B2 enzyme inhibitors, primary screen, biochemical, fluorescence polarization, human; Platelet-activating factor acetylhydrolase IB subunit alpha2 (Homo sapiens), P68402; recombinant PAFAH1B2, FP-rhodamine activity probe; inhibition, % at 3.39 µM; 1.2% of 340,000 active;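 active = inhibition above the mean of all tested compounds plus 3 SD, cut at about 24% in these data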;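 note: 0% = enzyme with DMSO and 100% = wells lacking PAFAH1B2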
Target sequence (P68402 whole entry, looked up): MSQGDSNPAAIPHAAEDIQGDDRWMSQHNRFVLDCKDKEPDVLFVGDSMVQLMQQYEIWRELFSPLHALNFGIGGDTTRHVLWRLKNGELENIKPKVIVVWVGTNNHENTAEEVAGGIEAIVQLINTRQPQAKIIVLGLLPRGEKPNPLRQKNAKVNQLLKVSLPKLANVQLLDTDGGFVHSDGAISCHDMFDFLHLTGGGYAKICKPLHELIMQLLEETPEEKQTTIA
pPAFAH inh – pPAFAH enzyme inhibitors, primary screen, biochemical, fluorescence polarization, human. Platelet-activating factor acetylhydrolase (Homo sapiens), Q13093. inhibition, % at 3.39 µM. 1.5% of 330,000 active. AID 463082, 2010. recombinant pPAFAH, FP-rhodamine probe fluorescence polarization;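 active = inhibition above the mean inhibition across the screen plus 3 SD, cut at about 25% in these data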;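 note: inhibitors block binding of the rhodamine activity-based probe so polarization drops; 0% = enzyme with DMSO and 100% = wells lacking pPAFAH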
Target sequence (Q13093 whole entry, looked up): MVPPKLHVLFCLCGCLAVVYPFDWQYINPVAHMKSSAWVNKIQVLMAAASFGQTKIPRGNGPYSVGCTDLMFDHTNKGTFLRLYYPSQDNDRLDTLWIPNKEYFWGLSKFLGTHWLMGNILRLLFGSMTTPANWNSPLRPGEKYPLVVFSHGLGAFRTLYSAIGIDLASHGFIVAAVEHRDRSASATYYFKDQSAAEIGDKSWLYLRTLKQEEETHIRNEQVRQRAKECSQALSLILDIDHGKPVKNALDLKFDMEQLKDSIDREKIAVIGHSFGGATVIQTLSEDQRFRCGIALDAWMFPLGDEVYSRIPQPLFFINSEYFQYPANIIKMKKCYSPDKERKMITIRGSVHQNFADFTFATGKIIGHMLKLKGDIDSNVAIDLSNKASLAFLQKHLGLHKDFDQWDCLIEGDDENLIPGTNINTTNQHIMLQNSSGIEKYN
PAFAH1B3 FP inh – PAFAH1B3 enzyme inhibitors, primary screen, biochemical, fluorescence polarization, human; Platelet-activating factor acetylhydrolase IB subunit alpha1 (Homo sapiens), Q15102; recombinant PAFAH1B3, FP-rhodamine probe; inhibition, % at 3.39 µM; 0.28% of 340,000 active; AID 492972, 2010;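 active = inhibition above the screen-wide average of all tested compounds plus 3 SD, cut at about 25% in these data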;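 note: 0% = enzyme with DMSO only and 100% = wells lacking PAFAH1B3 protein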
UCH37 inh – inhibitors of human UCH37 deubiquitinase, primary screen, biochemical, Ub-AMC cleavage, fluorescence | Ubiquitin carboxyl-terminal hydrolase isozyme L5 (Homo sapiens), Q9Y5K5 | AID 588478, 2011 | purified proteasome/UCH37 | inhibition, % (test concentration not listed) | 0.33% of 330,000 active;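 active = mean inhibition over replicate wells above about 20%, limit read from the data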;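 note: 0% = compound-free wells with enzyme and 100% = wells lacking proteasome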
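Material: human UCH37 enzyme supplied as purified proteasome complex. Measure: % inhibition of Ub-AMC cleavage fluorescence. Medium: pH 7.4 Tris-HCl (50 mM) with ovalbumin, ATP-MgCl2, DTT. Times: 30 min preincubation with enzyme, 25 min cleavage at room temperature. Detection: AMC fluorescence intensity at 355/460 nm.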
The depositor's hits bear a star; i = inactive; x = no result shown.

SMILES	PAFAH2 FP inh	NR3A LBD binder	PAFAH1B2 FP inh	pPAFAH inh	PAFAH1B3 FP inh	UCH37 inh
COc1ccc(C=NNc2nc(-c3ccc(C)cc3)c(C#N)c(=O)[nH]2)cc1	x	x	x	x	x	i
COc1ccccc1/C=C/C=N/NC(=O)c1cc(-c2ccco2)[nH]n1	x	8	x	30*	x	x
CC(C)(C)C1CCC2(CC1)C(C#N)=C(SCC(=O)Nc1ccccc1)NC(=O)C2C#N (centres undefined)	5	21*	57*	9	8	5
COc1ccc(C(=O)Nc2ccc(Cl)cn2)cc1Cl	-3	30*	-5	-2	-1	1
O=C(C1CCCN1C(=O)c1cccs1)N1CCN(S(=O)(=O)c2ccc(F)cc2)CC1 (centres undefined)	-3	-1	29*	2	11	1
NC(=O)C1CCN(C(=O)CC2(CC(=O)O)CCCCC2)CC1	18	-1	-1	2	-5	-2
O/N=C/c1ccc2ccccc2c1	-1	2	50*	0	5	x
Cc1ccc(S(=O)(=O)Nc2ccc3nc(C)sc3c2)cc1	6	1	21	3	11	-4
Cc1ccc(Nc2nc(-c3ccc(F)cc3)cs2)nc1	-2	-8	2	x	6	5
COc1ccc(C=NNC(C)(C)C)c(OC)c1	x	x	x	x	x	6
COc1cccc(CN(C(=O)Cc2c[nH]c3ccccc23)C(C(=O)NC2CCCCC2)c2ccc(C)o2)c1 (centres undefined)	2	23*	10	6	6	3
Cc1ccc(NC(=O)c2nc[nH]c2C(=O)NCCCCNC(=O)c2[nH]cnc2C(=O)Nc2ccc(C)cc2)cc1	-98	13*	-44	22	-71	-3
Brc1csc(/C=N/Nc2nc3ccccc3s2)c1	-3	22*	5	12	15	x
CC(=O)c1ccc2noc(-c3ccc(Cl)cc3)c2c1	7	1	1	5	2	-5
CC(=O)Nc1ccc(S(=O)(=O)NN=Cc2cccnc2)cc1	x	x	x	x	x	7
CC(=NNC(=O)c1ccc(C)nc1)c1ccc2c(c1)CCCC2	x	x	x	x	x	19
CCCOc1ccc(/C=N/NC(=S)Nc2ccccc2[N+](=O)[O-])c(O)c1	x	12*	x	15	x	x
Cc1nn(-c2ccccc2)c(C)c1C=NNC(=O)c1cc(C2CC2)[nH]n1	x	x	x	x	x	0
O=C(COC(=O)c1ccc(Cl)c([N+](=O)[O-])c1)NC1CCCC1	21	0	-1	19	1	2
O=[N+]([O-])c1cc(S(=O)(=O)N=C(c2ccccc2)N2CCOCC2)ccc1Cl	x	x	x	x	x	0
CC(=O)NS(=O)(=O)c1ccc(NC(=O)c2ccc(Cl)cc2[N+](=O)[O-])cc1	4	-2	1	2	5	5
O=C(Oc1cccc(Oc2ccccc2)c1)N1CCOCC1	5	0	5	25*	6	4
Cc1cc(C)c(C)c(S(=O)(=O)N2CCC(C(=O)Nc3ccc(S(=O)(=O)N4CCOCC4)cc3)CC2)c1C	-20	19*	-9	-2	-14	0
CC(=NNC(=O)c1ccc(CN2CCc3ccccc3C2)cc1)c1ccccc1O	x	x	x	x	x	-4
CCCc1n[nH]c2c1C(=NO)CC(c1ccccc1)C2 (centres undefined)	x	x	x	x	x	3
SMILES	PAFAH2 FP inh	NR3A LBD binder	PAFAH1B2 FP inh	pPAFAH inh	PAFAH1B3 FP inh	UCH37 inh
Cc1ccccc1NCCC(=O)Nc1ccc(Cl)cc1	6	14*	1	3	2	5
O=C1CCNc2cc3ccccc3cc21	4	-1	3	31*	9	-276
Cc1cc(C)nc(NC(=NCCc2c[nH]c3ccccc23)NC(=O)Nc2ccc(Cl)c(Cl)c2)n1	-40	27*	-4	-1	-22	6
COc1ccc(CC(=O)NN=C(C)CC(=O)N(C)c2ccccc2)cc1	x	x	x	x	x	8
CN1C(=O)/C(=C/c2ccc(-c3ccccc3[N+](=O)[O-])o2)SC1=Nc1ccc(Cl)c(C(=O)O)c1	31*	-5	16	29*	23	5
O=C(Nc1nc(-c2ccccc2)cs1)c1cccs1	-2	1	0	0	7	-4
CCOC(=O)c1cc(C#N)c(SCC(=O)O)[nH]c1=O	-6	-1	2	32*	31*	-46
Cc1ccc(Cn2c(C(CO)Nc3nc(-c4ccc(F)cc4)cs3)nc3ccccc32)cc1 (centres undefined)	4	19*	3	6	-5	1
CCCOC(=O)c1ccc(Oc2c(-c3ccc(O)cc3O)n[nH]c2C)cc1	-10	x	-7	20	9	3
O=C(CN1C(=O)S/C(=C\c2ccccn2)C1=O)Nc1ccccc1	4	0	-5	x	-2	4
CCOc1ccc(-c2cc(C(=O)NN=Cc3ccc(O)cc3)c3ccccc3n2)cc1	x	x	x	x	x	-77
O=C(COC(=O)/C=C/c1cccc(F)c1)Nc1ccc(Cl)cn1	24	1	3	9	-2	-2
CC1=CC(=N/N=C2/NC(=O)C(CC(=O)Nc3ccccc3F)S2)CC(C)(C)C1 (centres undefined)	x	x	x	x	x	4
O=C(NN=Cc1oc(O)c2ccccc12)c1ccccc1O	x	x	x	x	x	11
N#Cc1c(C(F)(F)F)cc(-c2ccc(Cl)c(Cl)c2)nc1SCCN1CCOCC1	-5	-2	-1	-4	3	-5
O=C(NN=Cc1cccnc1)c1ccccc1Br	x	x	x	x	x	6
O=C(COc1ccccc1[N+](=O)[O-])Nc1ccccc1N1CCCC1	1	16*	1	7	5	0
Cc1cc(N/N=C/c2cccc(Cl)c2)nc(NCc2ccccc2)n1	1	15*	0	-4	7	x
O=C(CNC(=O)/C(=C\c1ccc(F)cc1)NC(=O)c1ccccc1)OCc1ccccc1	-7	-1	-3	-1	5	27*
Cc1nc2ccccc2c(=O)n1N=Cc1ccc2ccccc2c1O	x	x	x	x	x	4
COc1ccc(S(=O)(=O)N2CCSC2c2ccc(N)cc2)cc1 (centres undefined)	3	11*	8	3	5	1
CC(C)(C)c1ccc(C=NNc2cccc(C(=O)O)c2)cc1	x	x	x	x	x	7
CC(C)CC1NC(=O)N(CC(=O)Nc2ccc(-c3ccccc3)cc2)C1=O (centres undefined)	5	13*	1	0	-7	-1
O=C(CCCN1C(=O)/C(=C/c2cccs2)SC1=S)Nc1cccc(O)c1	6	14*	5	1	4	2
CCNc1nc(NCC)nc(NN=Cc2ccc(O)c(O)c2)n1	x	x	x	x	x	-4
COc1cc(C=NNC(=O)c2cccc(NC(=O)c3ccccc3C)c2)ccc1O	x	x	x	x	x	4
